In the library only some 3% were active in any assay of this set; here they are far more common.
T cruzi repl – T. cruzi replication inhibition | inhibition, % (test concentration not listed) | T. cruzi beta-gal in NIH3T3, luminescence, 90 h | hit rate 1.4% among 300,000;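 active means mean inhibition across valid replicates above about 55%, limit read from the data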;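 further: signal also drops with host cell toxicity which is not excluded here; 0% = plate median of DMSO wells and 100% = zero luminescence signal; higher percent means less beta-gal luminescence so fewer parasites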
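compound dosing = single 50 nL compound addition per well in DMSO | material = NIH/3T3 host cells with β-galactosidase reporter T. cruzi | input = 5,000 host fibroblasts per well | timing = ≥90 h infection period, 3 h prior cell attachment | read-out basis = percent inhibition of parasite-derived β-gal signal | detection = GalScreen β-gal luminescence, detergent lysis, 60 min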
HIF activator – HIF pathway transcriptional activation; U2OS HRE-luciferase reporter, luminescence; normalized: DMSO 0%, desferrioxamine 100%; activation, % at 7.5 µM (by protocol); hit rate 0.32% among 300,000;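 active means mean activation of at least 10% of the iron chelator positive control signal, with at least half of replicates also reaching 10%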
NRP1-CendR mod – NRP-1/CendR interaction modulation. FAM-RPARPAR peptide binding to NRP-1, fluorescence polarization. inhibition, % at 25 µM. AID 602438. hit rate 0.85% among 360,000. O14786;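 active means inhibition or corrected inhibition above about 18%, plus a signal ratio from 0.5 to 1.5, limit read from the data, passing the limit was not always enough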
AI-2 QS mod – modulates the Vibrio harveyi AI-2 quorum sensing system; activity change, % at 7.5 µM; Vibrio harveyi JMH597 AI-2 luminescence/OD600 ratio, 9 h; active compounds read low; strain lacks LuxN and CqsS sensors; 0 = neutral-control median; AID 2094; hit rate 0.4% among 300,000; in the data active means activity change below about -75%, passing the limit was not always enough;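 further: luminescence divided by OD600 gain over 9 h not by final OD600 alone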
V-ATPase pHluor – alters yeast V-ATPase proton transport | S. cerevisiae, pHLuorin cytosolic pH fluorescence | response, % at 10 µM | hit rate 0.37% among 350,000 | AID 504577; in the data active means response mostly above about 7.3%, no sharp cut-off; inactive means mostly below about 5.4%; further: actives read high
Yeast superoxide – yeast age-related superoxide inhibition as caloric restriction mimetic | S. cerevisiae aged cells, superoxide DHE fluorescence; active compounds read low | AID 2690 | superoxide response (% of plate mean), % at 10 µM | hit rate 0.18% among 330,000;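 active means superoxide response under a set limit, about three screen SD below normal, cut at about 65% in these data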;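 further: yeast aged for seven days with compound at 30 °C before DHE staining; 100% = average MFI of all compound-treated wells on the plate with controls excluded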
* marks the source's active call; other numbers are inactive results; ? = inconclusive; / = not tested or not shown; ! = a repeat was not active.

SMILES | T cruzi repl | HIF activator | NRP1-CendR mod | AI-2 QS mod | V-ATPase pHluor | Yeast superoxide
O=C(O)c1ccccc1OC(=O)C12CC3CC(CC(C3)C1)C2 | -13 | 0 | 2 | 20 | 1 | 96
O=[N+]([O-])c1ccccc1/C=C/C=N/Nc1ccc(S(=O)(=O)Nc2ccc(Cl)cc2)cc1[N+](=O)[O-] | 68* | -1 | 2 | 22 | -1 | 105
COc1ccccc1N(C(=O)CCl)c1cn(C(C)=O)c2ccccc12 | 6 | -2 | -9 | 34 | 1 | 84
C=CCNC(=S)Nc1ccc2nsnc2c1 | -16 | 0 | 7 | -1 | 0 | 113
NC(=O)C1CCCN(Cc2c(C(=O)N3CCc4ccccc4C3)nc3ccc(Cl)cn23)C1 (stereo unspecified) | 5 | 11* | 14 | 5 | 5 | 103
O=[N+]([O-])c1ccc(/C=N/Nc2nc(-c3ccccc3)c3cc(Br)ccc3n2)o1 | ? | -9 | -14 | 35 | 1 | 91
O=C(Cc1ccc(F)cc1)N1CCC(CC2CC(c3cccc(Br)c3)=NO2)(C(=O)NCC2CCCCC2)CC1 (stereo unspecified) | 27 | -4 | -9 | 33 | -3 | 93
Cc1oc(-c2ccc(Cl)cc2)nc1CS(=O)CC(=O)NCCN1CCCCCC1 (stereo unspecified) | 16 | 109* | 0 | 8 | 0 | 113
COc1cc2c(cc1OC)C1Cc3ccc(OC)c(OC)c3CN1CC2 (stereo unspecified) | 51 | 0 | 2 | 1 | 0 | 81
Cc1ccc(S(=O)(=O)N2CCCN(C(=O)c3ccc(-n4cccn4)cc3)CC2)cc1 | / | / | -6 | / | -7 | 88
COc1ccc(NC(=O)Cn2nnc(C(=O)NCc3cccs3)c2N)c(OC)c1 | -1 | 0 | -4 | 35 | -4 | 91
Cc1ccc(NC(=S)N/C(=N/S(=O)(=O)c2ccccc2)c2ccccc2)cc1 | -24 | 10* | 22*! | 49 | -4 | 91
O=C(Nc1c(F)cc(F)cc1Br)c1cc(-c2ccc(O)cc2)on1 | -4 | 1 | -1 | -6 | -3 | 99
Cn1c(N2CCOCC2)c(/C=N/O)c2ccccc21 | -27 | 0 | 1 | 14 | 2 | 133
CCN1CCN(C(c2ccc(C(F)(F)F)cc2)c2ccc3cccnc3c2O)CC1 (stereo unspecified) | 40 | 6 | 9 | -119* | -3 | 129
O=S(=O)(N1CCCCC1)N1CCN(CC(O)COc2ccc3cc(Br)ccc3c2)CC1 (stereo unspecified) | 55* | 0 | -1 | 9 | 4 | 105
COc1ccc(CCC2(C)NC(=O)NC2=O)cc1 (stereo unspecified) | -18 | / | -10 | 28 | 6 | 103
CC(C)n1cc(CN2CCCC(CNS(=O)(=O)c3cccc4cccnc34)C2)cn1 (stereo unspecified) | 64* | 0 | -3 | -1 | 0 | 97
Cc1cccc(-n2c(=S)[nH]c3c(oc4ccccc43)c2=O)c1 | -2 | 1 | -13 | 17 | 1 | 96
O=C(O)c1ccccc1NC(c1ccccc1)c1ccc2cccnc2c1O (stereo unspecified) | / | / | -9 | / | -4 | /
CCOc1ccc(C(=O)Nc2cnn(Cc3ccc(Cl)c(Cl)c3)c2)cc1 | 48 | -1 | 1 | 14 | 40* | 111
COc1cccc(-c2nc(CS(=O)(=O)CC(=O)NCc3ccc(Cl)cc3)c(C)o2)c1 | -4 | 0 | 20* | 18 | 0 | 95
NC(=S)N/N=C/c1ccc2ccccc2c1 | 58* | 2 | -10 | -48 | 1 | 79
COc1cccc(C(=O)N2CCC(C(=O)N3CCN(C)CC3)CC2)c1 | -13 | 1 | 3 | -10 | 0 | /
COc1ccc(C(=O)NC2CCN(C(=S)Nc3ccccc3C)CC2)cc1 | 7 | 0 | 19* | 9 | 0 | 95
COc1ccc(Nc2cc(C)nc(NCc3ccccc3)n2)cc1 | 61* | 0 | 1 | -52 | -2 | 96
C/C(N)=N\S(=O)(=O)c1ccc(Cl)cc1 | 0 | / | 2 | 13 | -5 | 97
CS(=O)(=O)c1ccc(Cl)c(NC(=O)COC(=O)c2ccc(S(=O)(=O)N3CCCC3)cc2)c1 | / | / | 22* | / | 1 | 74

From PubChem BioAssay
